Test results published in BindingDB's records for doi:10.1021/acsmedchemlett.6b00438 (Rhône-Poulenc Rorer, 2017).

How the values were obtained:
[1] = molecular target: Phosphatidylinositol 3-kinase regulatory subunit alpha/4,5-bisphosphate 3-kinase catalytic subunit delta isoform (Homo sapiens, UniProt P27986+O00329); assay: Inhibition of full length recombinant human N-terminal His6-tagged PI3K p110delta/human p85alpha expressed in baculovirus infected sf21 cells using PIP2 as substrate preincubated for 30 mins followed by substrate addition by HTRF assay
Chain of Phosphatidylinositol 3-kinase regulatory subunit alpha/4,5-bisphosphate 3-kinase catalytic subunit delta isoform (P27986 whole entry, one chain of several, canonical isoform): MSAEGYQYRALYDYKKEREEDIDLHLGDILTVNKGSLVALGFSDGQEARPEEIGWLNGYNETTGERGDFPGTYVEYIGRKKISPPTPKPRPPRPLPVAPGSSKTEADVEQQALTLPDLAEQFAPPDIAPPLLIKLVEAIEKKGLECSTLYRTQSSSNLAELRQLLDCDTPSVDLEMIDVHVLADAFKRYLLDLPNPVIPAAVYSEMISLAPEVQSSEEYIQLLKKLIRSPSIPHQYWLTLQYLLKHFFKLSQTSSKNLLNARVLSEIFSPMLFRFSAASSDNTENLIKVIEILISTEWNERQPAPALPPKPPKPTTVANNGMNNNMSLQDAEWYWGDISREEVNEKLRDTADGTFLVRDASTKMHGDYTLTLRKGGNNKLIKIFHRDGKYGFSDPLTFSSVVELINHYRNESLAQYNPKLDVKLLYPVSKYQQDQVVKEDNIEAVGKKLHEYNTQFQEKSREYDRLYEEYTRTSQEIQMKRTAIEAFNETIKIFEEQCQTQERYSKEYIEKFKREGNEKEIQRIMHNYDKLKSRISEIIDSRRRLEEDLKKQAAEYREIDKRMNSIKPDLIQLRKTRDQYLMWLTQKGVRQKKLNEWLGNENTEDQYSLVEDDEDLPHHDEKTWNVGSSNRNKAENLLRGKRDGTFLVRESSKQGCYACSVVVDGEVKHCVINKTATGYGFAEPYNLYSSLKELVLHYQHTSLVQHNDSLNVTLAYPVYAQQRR

[2] = molecular target: T1, Phosphatidylinositol 4,5-bisphosphate 3-kinase catalytic subunit delta isoform (Homo sapiens, UniProt O00329); assay: Inhibition of PI3Kdelta in human THP1 cells assessed as reduction in MCSF-stimulated akt phosphorylation at Thr308 preincubated for 30 mins followed by MCSF stimulation for 3 mins by ELISA
T1 sequence (O00329 whole entry): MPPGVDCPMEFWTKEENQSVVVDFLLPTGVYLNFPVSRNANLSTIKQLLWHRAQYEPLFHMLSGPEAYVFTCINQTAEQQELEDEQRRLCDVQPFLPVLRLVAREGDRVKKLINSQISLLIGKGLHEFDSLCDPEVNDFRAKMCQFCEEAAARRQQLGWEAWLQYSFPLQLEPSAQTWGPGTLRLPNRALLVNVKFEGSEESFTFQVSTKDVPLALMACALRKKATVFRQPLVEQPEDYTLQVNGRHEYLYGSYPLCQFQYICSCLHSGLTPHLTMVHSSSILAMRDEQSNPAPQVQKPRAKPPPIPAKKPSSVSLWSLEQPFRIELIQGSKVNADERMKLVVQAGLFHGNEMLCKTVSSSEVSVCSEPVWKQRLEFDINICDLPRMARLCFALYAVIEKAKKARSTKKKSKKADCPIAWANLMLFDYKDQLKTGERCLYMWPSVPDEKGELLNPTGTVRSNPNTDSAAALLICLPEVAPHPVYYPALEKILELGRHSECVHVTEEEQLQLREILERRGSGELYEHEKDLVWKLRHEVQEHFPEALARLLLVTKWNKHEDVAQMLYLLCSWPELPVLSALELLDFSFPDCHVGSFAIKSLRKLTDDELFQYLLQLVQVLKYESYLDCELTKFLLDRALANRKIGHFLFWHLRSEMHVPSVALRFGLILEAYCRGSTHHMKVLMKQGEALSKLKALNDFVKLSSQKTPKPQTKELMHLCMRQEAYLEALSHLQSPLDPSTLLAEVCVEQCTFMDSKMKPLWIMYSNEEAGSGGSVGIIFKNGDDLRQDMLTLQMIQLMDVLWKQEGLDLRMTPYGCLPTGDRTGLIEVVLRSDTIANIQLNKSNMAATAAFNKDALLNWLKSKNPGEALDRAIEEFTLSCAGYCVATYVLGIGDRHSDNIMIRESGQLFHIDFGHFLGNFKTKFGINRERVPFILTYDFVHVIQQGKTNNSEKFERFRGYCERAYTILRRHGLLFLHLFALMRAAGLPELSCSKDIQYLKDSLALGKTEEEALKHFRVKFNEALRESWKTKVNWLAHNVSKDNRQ
Procedure, shortened: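 THP-1 cells exposed to compound for 30 min, then stimulated with MCSF at EC80 for 3 min; lysates assayed by ELISA for pAkt (Thr308).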

- IC50 [1]: 17 nM
- IC50 [2]: 51 nM
Compound: N#Cc1c(N)ncnc1NC(CC(F)(F)F)c1nn2cccc2c(=O)n1-c1ccccc1 (configuration not stated)
